Source: ChEMBL document CHEMBL1128284, “Synthesis and in vitro activity of 17 beta-(N-alkyl/arylformamido)- and 17 beta-[(N-alkyl/aryl)alkyl/arylamido]-4-methyl-4-aza-3-oxo-5 alpha-androstan-3-ones as inhibitors of human 5 alpha-reductases and antagonists of the androgen receptor” (J Med Chem, 1995)

Legend:
[1] = molecular target: T1, 3-oxo-5-alpha-steroid 4-dehydrogenase 2 (Homo sapiens, UniProt P31213); test: In vitro inhibition of human steroid 5-alpha-reductase type 2 in SW-13-transfected cells; type: cell-based
T1 sequence (P31213 whole entry): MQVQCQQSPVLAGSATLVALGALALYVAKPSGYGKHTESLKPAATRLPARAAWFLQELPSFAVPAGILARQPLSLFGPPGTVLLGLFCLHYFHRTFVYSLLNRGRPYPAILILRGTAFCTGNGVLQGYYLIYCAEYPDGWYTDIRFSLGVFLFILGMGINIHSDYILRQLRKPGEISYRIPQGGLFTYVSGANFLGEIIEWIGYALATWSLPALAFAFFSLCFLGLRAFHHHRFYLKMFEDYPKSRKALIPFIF
How it was run: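 Homogenate of SW-13 cells transfected with human type II 5α-reductase cDNA; 5 nM [3H]androstenedione, 500 μM NADPH, 50 mM Tris HCl pH 7.5 with 20% glycerol, 1 mM EDTA; 60 min, 37 °C. Ether extraction with steroid carriers, TLC, radioactivity counted; androstanedione formed as % of control.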

[2] = molecular target: T2, 3-oxo-5-alpha-steroid 4-dehydrogenase 1 (Homo sapiens, UniProt P18405); test: In vitro inhibition of human steroid 5-alpha-reductase type I in Du-145 cells; type: cell-based
T2 sequence (P18405 whole entry): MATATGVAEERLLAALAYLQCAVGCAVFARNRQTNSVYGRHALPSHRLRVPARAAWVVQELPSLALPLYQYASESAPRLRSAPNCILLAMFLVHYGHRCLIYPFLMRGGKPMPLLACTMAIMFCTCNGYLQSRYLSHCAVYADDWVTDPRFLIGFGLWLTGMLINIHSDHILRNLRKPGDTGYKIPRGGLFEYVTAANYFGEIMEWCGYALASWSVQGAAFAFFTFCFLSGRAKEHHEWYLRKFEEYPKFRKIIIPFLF
How it was run: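 Intact DU-145 cells (passages 60–90), 100000 cells/well, adhered 24 h; compounds in ethanol diluted in DMEM/2% charcoal-adsorbed FBS with 5 nM [3H]androstenedione, 24 h at 37 °C, 5% CO2. Ether extraction, TLC, radioactivity; androstanedione, androsterone, epiandrosterone formed as % of control.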

| Structure (SMILES) | IC50 [1] [nM] | IC50 [2] [nM] |
| --- | --- | --- |
| CCC(CC)N(C=O)[C@H]1CCC2C3CC[C@H]4N(C)C(=O)CC[C@]4(C)C3CC[C@@]21C (stereo partly specified) | > 100 | – |
| CC(C)CN(C=O)[C@H]1CCC2C3CC[C@H]4N(C)C(=O)CC[C@]4(C)C3CC[C@@]21C (stereo partly specified) | > 100 | 7.31 |
| COc1ccc(N(C(=O)C(C)C)[C@H]2CCC3C4CC[C@H]5N(C)C(=O)CC[C@]5(C)C4CC[C@@]32C)cc1 (stereo partly specified) | > 100 | 5.44 |
| CN(C=O)[C@H]1CCC2C3CC[C@H]4NC(=O)CC[C@]4(C)C3CC[C@@]21C (stereo partly specified) | > 1000 | 3700 |
| CCCCCN(C(=O)c1ccccc1)[C@H]1CCC2C3CC[C@H]4N(C)C(=O)CC[C@]4(C)C3CC[C@@]21C (stereo partly specified) | > 100 | 3.22 |
| CN1C(=O)CC[C@]2(C)C3CC[C@@]4(C)C(CC[C@@H]4N(C=O)CCC(C)(C)C)C3CC[C@@H]12 (stereo partly specified) | > 100 | 2.35 |
| CN1C(=O)CC[C@]2(C)C3CC[C@@]4(C)C(CC[C@@H]4N(C=O)C4CCCCC4)C3CC[C@@H]12 (stereo partly specified) | > 100 | – |
| CN(C=O)[C@H]1CCC2C3CC[C@H]4N(C)C(=O)C=C[C@]4(C)C3CC[C@@]21C (stereo partly specified) | > 1000 | 124 |
| CN(C=O)[C@H]1CCC2C3CC[C@H]4N(C)C(=O)CC[C@]4(C)C3CC[C@@]21C (stereo partly specified) | 1000 | – |
| CCCCCN(C(=O)CC)[C@H]1CCC2C3CC[C@H]4N(C)C(=O)CC[C@]4(C)C3CC[C@@]21C (stereo partly specified) | > 100 | 4.56 |
| CCCCCCCN(C=O)[C@H]1CCC2C3CC[C@H]4N(C)C(=O)CC[C@]4(C)C3CC[C@@]21C (stereo partly specified) | 14 | 9.57 |
| CC(C)CCN(C=O)[C@H]1CCC2C3CC[C@H]4N(C)C(=O)CC[C@]4(C)C3CC[C@@]21C (stereo partly specified) | > 100 | 2.19 |
| COc1ccc(N(C(=O)c2ccccc2)[C@H]2CCC3C4CC[C@H]5N(C)C(=O)CC[C@]5(C)C4CC[C@@]32C)cc1 (stereo partly specified) | > 1000 | 2.11 |
| CC(C)N(C=O)[C@H]1CCC2C3CC[C@H]4N(C)C(=O)CC[C@]4(C)C3CC[C@@]21C (stereo partly specified) | > 100 | 9.53 |
| CC(C)C(=O)N(c1ccc([N+](=O)[O-])c(C(F)(F)F)c1)[C@H]1CCC2C3CC[C@H]4N(C)C(=O)CC[C@]4(C)C3CC[C@@]21C (stereo partly specified) | > 1000 | 59.8 |
| CC(C)C(=O)N(c1ccc([N+](=O)[O-])cc1)[C@H]1CCC2C3CC[C@H]4N(C)C(=O)CC[C@]4(C)C3CC[C@@]21C (stereo partly specified) | > 1000 | 32.8 |
| CCCCCCN(C=O)[C@H]1CCC2C3CC[C@H]4N(C)C(=O)CC[C@]4(C)C3CC[C@@]21C (stereo partly specified) | > 100 | 7.25 |

| Structure (SMILES) | IC50 [1] [nM] | IC50 [2] [nM] |
| --- | --- | --- |
| CCCCN(C(C)=O)[C@H]1CCC2C3CC[C@H]4N(C)C(=O)CC[C@]4(C)C3CC[C@@]21C (stereo partly specified) | > 100 | – |
| CCN(CC)C(=O)[C@H]1CC[C@H]2[C@@H]3CC[C@H]4N(C)C(=O)CC[C@]4(C)[C@H]3CC[C@]12C | 7.48 | 4.14 |
| CC(C)C(=O)N(c1ccccc1)[C@H]1CCC2C3CC[C@H]4N(C)C(=O)CC[C@]4(C)C3CC[C@@]21C (stereo partly specified) | 582 | 10.5 |
| CCCCCN(C(=O)CCCCBr)[C@H]1CCC2C3CC[C@H]4N(C)C(=O)CC[C@]4(C)C3CC[C@@]21C (stereo partly specified) | 1000 | 2.42 |
| CCCN(C=O)[C@H]1CCC2C3CC[C@H]4N(C)C(=O)CC[C@]4(C)C3CC[C@@]21C (stereo partly specified) | > 100 | 5.08 |
| CCCCCN(C=O)[C@H]1CCC2C3CC[C@H]4N(C)C(=O)CC[C@]4(C)C3CC[C@@]21C (stereo partly specified) | > 100 | 0.91 |
| CN1C(=O)CC[C@]2(C)C3CC[C@@]4(C)C(CC[C@@H]4N(C(=O)c4ccccc4)c4ccccc4)C3CC[C@@H]12 (stereo partly specified) | 3.75 | 2.93 |
| CN1C(=O)CC[C@]2(C)C3CC[C@@]4(C)C(CC[C@@H]4N(C=O)C4CC4)C3CC[C@@H]12 (stereo partly specified) | > 100 | – |
| CN1C(=O)CC[C@]2(C)C3CC[C@@]4(C)C(CC[C@@H]4N(C=O)Cc4ccccc4)C3CC[C@@H]12 (stereo partly specified) | > 100 | 5.63 |
| CCCCN(C=O)[C@H]1CCC2C3CC[C@H]4N(C)C(=O)CC[C@]4(C)C3CC[C@@]21C (stereo partly specified) | > 100 | 3.05 |
| CN(C=O)[C@H]1CCC2C3CC[C@H]4NC(=O)C=C[C@]4(C)C3CC[C@@]21C (stereo partly specified) | > 1000 | 207 |
| CCCCCN(C(=O)CCC)[C@H]1CCC2C3CC[C@H]4N(C)C(=O)CC[C@]4(C)C3CC[C@@]21C (stereo partly specified) | > 100 | 3.31 |
| CCCCCN(C(=O)CCCC)[C@H]1CCC2C3CC[C@H]4N(C)C(=O)CC[C@]4(C)C3CC[C@@]21C (stereo partly specified) | > 100 | 1.77 |
| CCCCCCCCN(C=O)[C@H]1CCC2C3CC[C@H]4N(C)C(=O)CC[C@]4(C)C3CC[C@@]21C (stereo partly specified) | 18.4 | 16.9 |
| CN1C(=O)CC[C@@]2(C)C1=CCC1C2CC[C@@]2(C)C1CC[C@@H]2N(C)C=O (stereo partly specified) | > 1000 | 1900 |
| CC(C)(C)NC(=O)[C@H]1CC[C@H]2[C@@H]3CC[C@H]4NC(=O)C=C[C@]4(C)[C@H]3CC[C@]12C [FINASTERIDE] | 4.53 | 26.3 |
